Activity calls are given as the source filed them. The rule behind the calls is not given here.
Experiments:
[1] = target: Adenosine receptors; A1 & A3 (Homo sapiens) (UniProt P30542+P0DMS8); assay: Selectivity ratio of Ki for human recombinant adenosine A1 receptor to Ki for human recombinant adenosine A3 receptor
Procedure, shortened: (§1)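 Selectivity is Ki at human A1R (displacement of [3H]CCPA) or at human A2AR (displacement of [3H]NECA) divided by Ki at human A3R (displacement of [3H]NECA). All receptors stably expressed in CHO cells, competition experiments in 96-well microplates.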

[2] = target: T1, Adenosine receptor A3 (Homo sapiens) (UniProt P0DMS8); assay: Agonist activity at human recombinant adenosine A3 receptor expressed in CHO cells assessed as nonradiaoactive DELFIA Eu-GTP binding treated for 15 mins before addition of Eu-GTP measured after 45 mins by time-resolved fluorometric method relative to Cl-IBMECA; format: cell-based; design: concentration or dose not given beside the values
T1 sequence (whole entry): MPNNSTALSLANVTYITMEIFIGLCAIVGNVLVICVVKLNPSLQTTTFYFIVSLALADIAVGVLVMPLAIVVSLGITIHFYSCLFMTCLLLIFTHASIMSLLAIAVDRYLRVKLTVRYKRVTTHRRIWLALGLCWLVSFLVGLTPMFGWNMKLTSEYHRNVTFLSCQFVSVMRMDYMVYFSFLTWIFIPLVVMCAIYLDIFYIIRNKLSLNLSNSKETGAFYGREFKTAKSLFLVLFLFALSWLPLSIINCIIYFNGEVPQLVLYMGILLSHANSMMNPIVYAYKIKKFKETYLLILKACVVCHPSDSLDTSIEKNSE

Homo sapiens = organism: Homo sapiens; assay: Selectivity ratio of Ki for human recombinant adenosine A2A receptor to Ki for human recombinant adenosine A3 receptor; procedure, shortened: as §1
Adenosine receptor A3 [3] = target: T2, Adenosine receptor A3 (Homo sapiens, UniProt P0DMS8); assay: Agonist activity at human recombinant adenosine A3 receptor expressed in CHO cells assessed as nonradiaoactive DELFIA Eu-GTP binding treated for 15 mins before addition of Eu-GTP measured after 45 mins by time-resolved fluorometric method; format: cell-based
T2 sequence (P0DMS8 whole entry): T1 sequence (whole entry)

[4] = target: T1, Adenosine receptor A3 (Homo sapiens); assay: Ratio of Cl-IBMECA EC50 to compound EC50 for human recombinant adenosine A3 receptor expressed in CHO cells; format: cell-based
[5] = target: T1, Adenosine receptor A3 (Homo sapiens); assay: Agonist activity at human recombinant adenosine A3 receptor expressed in CHO cells assessed as nonradiaoactive DELFIA Eu-GTP binding treated for 15 mins before addition of Eu-GTP measured after 45 mins by time-resolved fluorometric method in presence of increasing saponin concentration; format: cell-based
Adenosine receptor A3 [6] = target: T2, Adenosine receptor A3; assay: Displacement of [3H]NECA from human recombinant adenosine A3 receptor expressed in CHO cells; format: cell-based
Procedure, shortened: (§2)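 Competition binding in 96-well microplates with radioligand [3H]NECA on CHO cells stably transfected with human recombinant A2AR or A3R. Ki of unlabeled compound from displacement of specific binding, with 95% confidence intervals.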

Adenosine receptor A1 = target: T3, Adenosine receptor A1 (Homo sapiens, UniProt P30542); assay: Displacement of [3H]CCPA from human recombinant adenosine A1 receptor expressed in CHO cells; format: cell-based
T3 sequence (P30542 whole entry): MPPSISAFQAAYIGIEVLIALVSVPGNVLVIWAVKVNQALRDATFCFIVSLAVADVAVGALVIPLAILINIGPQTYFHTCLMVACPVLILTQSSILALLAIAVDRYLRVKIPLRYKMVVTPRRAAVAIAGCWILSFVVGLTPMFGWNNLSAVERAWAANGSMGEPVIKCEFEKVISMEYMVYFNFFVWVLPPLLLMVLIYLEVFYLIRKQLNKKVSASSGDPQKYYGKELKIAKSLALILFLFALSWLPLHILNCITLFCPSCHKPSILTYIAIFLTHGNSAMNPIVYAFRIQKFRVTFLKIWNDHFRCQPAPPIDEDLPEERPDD

Adenosine receptor A2a = Adenosine receptor A2a (Homo sapiens, UniProt P29274); assay: Displacement of [3H]NECA from human recombinant adenosine A2A receptor expressed in CHO cells; format: cell-based; procedure, shortened: as §2
Adenosine receptor A2a, sequence (P29274 whole entry): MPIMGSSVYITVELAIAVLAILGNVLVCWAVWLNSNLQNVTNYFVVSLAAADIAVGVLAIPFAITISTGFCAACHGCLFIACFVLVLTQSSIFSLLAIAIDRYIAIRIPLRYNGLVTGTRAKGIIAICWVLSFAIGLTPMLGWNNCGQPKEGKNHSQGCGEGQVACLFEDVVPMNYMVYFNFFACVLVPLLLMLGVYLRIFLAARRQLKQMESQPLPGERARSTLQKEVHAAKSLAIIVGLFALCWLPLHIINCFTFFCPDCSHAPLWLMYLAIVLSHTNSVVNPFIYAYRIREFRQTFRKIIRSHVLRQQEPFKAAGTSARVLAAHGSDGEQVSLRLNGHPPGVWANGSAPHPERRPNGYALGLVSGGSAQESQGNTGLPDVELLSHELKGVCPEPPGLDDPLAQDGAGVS

| SMILES | Ratio Ki [1] | Activity [2] [%] | Ratio Ki (Homo sapiens) | EC50 (Adenosine receptor A3 [3]) [nM] | Ratio EC50 [4] | Activity [5] | Ki (Adenosine receptor A3 [6]) [nM] | Ki (Adenosine receptor A1) [nM] | Ki (Adenosine receptor A2a) [nM] |
| --- | --- | --- | --- | --- | --- | --- | --- | --- | --- |
| CNc1nc(C#Cc2ccccc2)nc2c1ncn2[C@@H]1O[C@H](CO)[C@@H](O)[C@H]1O | 500 | 65 | 2500 | 290 | – | – | – | – | – |
| CNC(=O)[C@H]1O[C@@H](n2cnc3c(NOC)nc(C#Cc4ccccn4)nc32)[C@H](O)[C@@H]1O | 3600 | 100 | 16400 | 52 | 7 | inactive | – | – | – |
| CNC(=O)[C@H]1O[C@@H](n2cnc3c(NC)nc(C#Cc4ccccc4)nc32)[C@H](O)[C@@H]1O | 76500 | 100 | 97000 | 151 | – | inactive | 0.44 | 32800 | 41700 |
| CNC(=O)[C@H]1O[C@@H](n2cnc3c(NOC)nc(C#Cc4ccc(F)cc4)nc32)[C@H](O)[C@@H]1O | 1600 | 100 | 9800 | 210 | – | inactive | – | – | – |
| CONc1nc(C#Cc2ccccc2)nc2c1ncn2[C@@H]1O[C@H](CO)[C@@H](O)[C@H]1O | 300 | 55 | 1100 | 320 | – | – | 3.8 | – | – |
| CNC(=O)[C@H]1O[C@@H](n2cnc3c(NC)nc(C#Cc4ccccn4)nc32)[C@H](O)[C@@H]1O | 22000 | 100 | 61000 | 46 | 7 | inactive | 0.4 | 8740 | 24300 |

More lines, now with the values ahead:

| Ratio Ki [1] | Activity [2] [%] | Ratio Ki (Homo sapiens) | EC50 (Adenosine receptor A3 [3]) [nM] | Ratio EC50 [4] | Activity [5] | Ki (Adenosine receptor A3 [6]) [nM] | Ki (Adenosine receptor A1) [nM] | Ki (Adenosine receptor A2a) [nM] | SMILES |
| --- | --- | --- | --- | --- | --- | --- | --- | --- | --- |
| – | – | – | 363 | – | – | – | – | – | CNC(=O)[C@H]1O[C@@H](n2cnc3c(NCc4ccc(I)cc4)nc(Cl)nc32)[C@H](O)[C@@H]1O |
| 4800 | 100 | 8600 | 120 | – | inactive | – | – | – | CNC(=O)[C@H]1O[C@@H](n2cnc3c(NOC)nc(C#Cc4ccccc4)nc32)[C@H](O)[C@@H]1O |
| 12500 | 100 | 29500 | 190 | – | inactive | 0.43 | 5310 | 12700 | CNC(=O)[C@H]1O[C@@H](n2cnc3c(NC)nc(C#Cc4ccc(F)cc4)nc32)[C@H](O)[C@@H]1O |
| – | 9 | – | – | – | – | – | – | – | CONc1nc(C#Cc2ccccn2)nc2c1ncn2[C@@H]1O[C@H](CO)[C@@H](O)[C@H]1O |
